Non-standard residues stand in square brackets, D forms with d. No end group written: not given here. pS = N[C@@H](COP(=O)(O)O)C(=O)O
How the values were obtained:
[1] = system: chaperone-mediated autophagy (CMA) in NIH3T3 cells; experiment: CMA activity, KFERQ-PA-mCherry1 reporter; assay type: cell-based, mouse; details: NIH3T3, serum-free medium, 10 and 30 μM peptide, 12 h; N > 50 cells; Fig. 4
Procedure, shortened: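 NIH3T3 cells stably expressing the photoactivable KFERQ-PA-mCherry1 reporter were photoactivated, then kept in serum-free medium to maximally activate CMA, with or without 10 or 30 μM test peptide for 12 h. Scrambled and unphosphorylated peptides served as controls. Nuclei were stained with DAPI. Fluorescent puncta per cell were counted in at least 50 cells. Results are mean + SEM; Student t test.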

[2] = system: B cells from MRL/lpr mice; experiment: Internalization and colocalization in purified B cells, confocal microscopy; assay type: cell-based, mouse; details: PBS-2% FCS
CTSD = CTSD protein in purified B cells of treated mice, western immunoblotting; assay type: in vivo; details: MRL/lpr mice, 100 μg P140/mouse/injection once or 6 times at daily intervals; Fig. 5F
Procedure, shortened: (§1)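 MRL/lpr mice (10–13 wk old, 3 per group) received 100 μg test peptide per injection. Dosing was either once, with cells taken 5 d later, or 6 times at daily intervals, with cells taken 1 d after the last injection. Purified B cells were immunoblotted and band intensity was expressed relative to β-ACTA. Ratios were normalized to untreated MRL/lpr mice and given as mean of 3 mice + SD; at least 2 independent experiments.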

[3] = system: chaperone-mediated autophagy (CMA) in NIH3T3 cells; experiment: CMA activity, KFERQ-PS-Dendra reporter, high-content microscopy; assay type: cell-based, mouse; details: 6 P140 concentrations, serum, starvation, paraquat 50 μM, > 700 cells, compared to an inactive P140 analog, Fig. S9
MRL/lpr lupus-prone mice = details: cited from earlier work
[4] = system: lysosomes isolated from mouse liver; experiment: CMA in vitro: GAPDH binding and uptake by isolated lysosomes; assay type: biochemical
HSPA8 = HSPA8 (Bos taurus, UniProt P19120); experiment: HSPA8 ATPase activity; assay type: biochemical; details: HSPA8 500 nM without HSP40; 100 μM ATP; 3 h at 37°C; luminescence; 3 independent experiments; Fig. 1D
Sequence of HSPA8 (P19120 whole entry): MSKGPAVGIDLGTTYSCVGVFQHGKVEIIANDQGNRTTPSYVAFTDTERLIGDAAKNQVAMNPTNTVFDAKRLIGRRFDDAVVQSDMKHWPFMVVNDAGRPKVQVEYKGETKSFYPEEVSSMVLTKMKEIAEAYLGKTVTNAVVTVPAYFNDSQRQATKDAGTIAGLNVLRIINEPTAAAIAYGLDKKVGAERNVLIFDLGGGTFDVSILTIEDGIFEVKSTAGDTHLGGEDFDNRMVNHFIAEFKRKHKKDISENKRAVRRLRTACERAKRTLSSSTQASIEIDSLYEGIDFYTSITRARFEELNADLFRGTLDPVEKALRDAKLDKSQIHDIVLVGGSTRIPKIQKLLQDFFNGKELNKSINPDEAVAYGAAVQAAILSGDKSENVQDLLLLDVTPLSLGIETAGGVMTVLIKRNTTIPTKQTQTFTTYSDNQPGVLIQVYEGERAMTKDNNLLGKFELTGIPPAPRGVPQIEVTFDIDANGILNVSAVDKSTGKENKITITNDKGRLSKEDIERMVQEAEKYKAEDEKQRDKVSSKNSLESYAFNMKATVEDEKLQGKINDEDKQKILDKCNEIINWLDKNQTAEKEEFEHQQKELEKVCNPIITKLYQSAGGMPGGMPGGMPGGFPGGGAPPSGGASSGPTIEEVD

[5] = Stability in matrices of isolated lysosomes; assay type: in vitro ADME; details: pH 4.2, 5.3, 7.2
Procedure, shortened: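 Peptide stability was tested in artificial lysosomal fluid at pH 4.2, 5.3 and 7.2. The fluid was supplemented with CTSD plus CTSL or with matrix extracted from isolated lysosomes. Samples were analysed by analytical RP-HPLC at 220 nm using water + 0.1% TFA and acetonitrile + 0.08% TFA eluents. Degradation was judged from the remaining intact-peptide peak area at several time intervals.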

[6] = system: HSPA8/HSC70/HSP73 chaperone; details: cited from earlier work
MRL/lpr mice splenocytes = experiment: Intracellular localization in splenocytes after iv administration; assay type: in vivo, mouse; details: 1 h after iv administration; Fig. S5
Procedure, shortened: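 MRL/lpr mice (10–12 wk old) received 100 μg Alexa Fluor 488-labeled peptide intravenously. Splenocytes taken 1 h after injection were incubated for 30 min at 37°C in complete RPMI with 100 nM LysoTracker Red DND-99 or 500 nM MitoTracker Deep Red FM. After washing in the same medium, they were imaged immediately by confocal microscopy.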

LAMP2A = experiment: Lamp2a mRNA in purified B cells, qRT-PCR; assay type: in vivo, mouse; details: B cells of MRL/lpr mice; Fig. S13
LAMP1 = LAMP1 protein in purified B cells of treated mice, western immunoblotting; assay type: in vivo; details: MRL/lpr mice, 100 μg P140/mouse/injection once or 6 times at daily intervals; Fig. 5F
Procedure, shortened: as §1

lupus patients = details: phase II clinical trials; cited from earlier work
[7] = system: CTSD/cathepsin D and CTSL/cathepsin L; experiment: Stability in artificial lysosomal fluid; assay type: in vitro ADME
[8] = system: major histocompatibility complex class II (MHCII) molecules; details: cited from earlier work
[9] = biological target: HSPA8 N-terminal fragment 1-386 (nucleotide binding domain) (human, UniProt P11142 1-386); experiment: ELISA
Sequence of HSPA8 N-terminal fragment 1-386 (nucleotide binding domain) (P11142 1-386): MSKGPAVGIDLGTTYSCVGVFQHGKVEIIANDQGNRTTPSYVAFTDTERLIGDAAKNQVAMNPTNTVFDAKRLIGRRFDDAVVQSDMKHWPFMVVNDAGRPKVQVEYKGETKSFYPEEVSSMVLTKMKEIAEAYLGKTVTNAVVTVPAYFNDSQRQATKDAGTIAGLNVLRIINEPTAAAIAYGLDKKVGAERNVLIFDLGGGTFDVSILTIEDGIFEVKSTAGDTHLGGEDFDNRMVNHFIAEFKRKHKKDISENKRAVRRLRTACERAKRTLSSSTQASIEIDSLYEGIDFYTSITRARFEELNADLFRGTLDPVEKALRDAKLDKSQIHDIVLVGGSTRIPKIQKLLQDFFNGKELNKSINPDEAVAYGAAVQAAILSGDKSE

[10] = administered intravenously to MRL/lpr mice

131–151: unphosphorylated (nonprotective) peptide 131–151 of SNRNP70/U1–70K (RIHMVYSKRSGKPRGYAFIEY; UniProt P08621 131-151, looked up, fragment) [reference compound]
CMA activity, average number of fluorescent puncta per cell [1]: did not observe any changes in CMA activity
colocalization with early endosomal marker EEA1, ex vivo ([2]; 10 μM Alexa Fluor 488-labeled peptide, 15 min at 37°C, Fig. 3B, S6B, C): colocalization with EEA1 was hardly seen

RIHMVYSKRpSGKPRGYAFIEY [P140]
CMA activity, average number of fluorescent puncta per cell [1]: clearly diminished the average number of puncta per cell in a dose-dependent manner
CTSD expression in purified B cells (CTSD): highly significant reduction
CMA activity, average number of puncta per cell [3]: significantly diminish CMA activity in a peptide concentration-dependent manner
protective effect in lupus-prone mice (MRL/lpr lupus-prone mice; MRL/lpr mice): displays protective properties
MHCII expression (MRL/lpr lupus-prone mice; MRL/lpr mice, earlier work): decreases MHCII overexpression
signs of systemic autoimmunity (proteinuria, vasculitis, dermatitis, anti-DNA antibody production) (MRL/lpr lupus-prone mice; MRL/lpr mice, earlier work): attenuates biological and clinical signs of systemic autoimmunity
HSPA8 expression (MRL/lpr lupus-prone mice; [10]): decreases the HSPA8 overexpression observed in this murine strain
autophagy markers SQSTM1/p62 and LC3-II (MRL/lpr lupus-prone mice; [10]): increases the accumulation of the autophagy markers SQSTM1/p62 (sequestosome 1) and LC3-II
GAPDH associated with lysosomes, exogenous HSPA8 added ([4]; as above with exogenous HSPA8 in the incubation media, Fig. S10B): not even when exogenous HSPA8 was added
uptake of GAPDH by lysosomes ([4]; difference of GAPDH with and without protease inhibitors, Fig. S10C, D): did not significantly modify binding or uptake of GAPDH by CMA
GAPDH associated with lysosomes ([4]; lysosomes 75 μg protein pretreated with protease inhibitors, GAPDH 25 μg, 20 min at 37°C, pH 7.3, increasing peptide concentrations, immunoblot, Fig. S10A): did not modify the amount of GAPDH recovered in lysosomes
binding of GAPDH to lysosomes ([4]; lysosomes without protease inhibitors, Fig. S10C, D): did not significantly modify binding or uptake of GAPDH by CMA
endogenous HSPA8 ATPase activity (HSPA8): effectively increase both the endogenous and HSP40-stimulated ATPase activities of HSPA8 in a peptide dose-dependent manner
stability over pH in CMA+ lysosomal extracts [5]: remains stable on a large range of pH
binding to HSPA8 [6]: readily binds to HSPA8
localization by LysoTracker Red / MitoTracker Deep Red counterstaining (MRL/lpr mice splenocytes): accumulated into lysosomes
Lamp2a mRNA level (LAMP2A): lack of change at the mRNA level
entry pathway into B lymphocytes ([2]; B lymphocytes from 12-wk-old MRL/lpr mice, Alexa Fluor 488-labeled peptide 10 μM, 30 min at 37°C, confocal, Fig. 2A): endocytosed by a clathrin-dependent mechanism
LAMP1 expression in purified B cells (LAMP1): A similar trend was observed for LAMP1 expression
protective effect in lupus patients (lupus patients): displays protective properties
time for which the phosphoryl moiety was preserved ([7]; ALF, pH 4.2, 37°C, LC-MS, Fig. S8): about 2 h
dependence of stability on pH ([7]; pH 5.3 and 7.2 compared to 4.2, medium not given): more stable at higher pH (5.3 and 7.2 compared to 4.2)
binding to MHCII molecules [8]: binds both the HSPA8/HSC70/HSP73 chaperone and major histocompatibility complex class II (MHCII) molecules

B1: P140 peptide (SNRNP70/U1-70K 131-151, phosphoserine 140) (peptide)
peptide: RIHMVYSKR[pS]GKPRGYAFIEY
binding result [9]: binds

Reference: paper PMC4502742 (Autophagy, 2015)
